Reference: ChEMBL document CHEMBL2311390, “Synthesis and preliminary evaluation of pharmacological properties of some piperazine derivatives of xanthone” (Bioorg Med Chem, 2013)

Key:
Rattus norvegicus [1] = assay: Hypotensive activity in normotensive Wistar rat assessed as reduction of systolic blood pressure at 0.1 to 5 mg/kg, iv; assay type: functional, Artery; parameters: scale not given: the % may be the effect or the level left; details: dose mg/kg 0.1-5
Method in brief: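 Male normotensive Wistar rats were anaesthetised with thiopental 75 mg/kg ip. The right carotid artery was cannulated with heparinised saline for pressure recording. After 5 min of stabilisation, compound was injected into the tail vein at 1 mL/kg. Systolic and diastolic pressure were followed up to 60 min. Data are means ± SEM of 5–6 rats, analysed by one-way ANOVA.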

Rattus norvegicus [2] = assay: Cardiotoxicity in Wistar rat assessed as hear beats per min at 10 mg/kg, iv after 15 mins by ECG analysis; assay type: toxicity, organism-based; parameters: dose 10 mg/kg, route intravenous; details: in vivo, 0.25 h
Method in brief: (§1)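 Male normotensive Wistar rats, 170–350 g, six per group. Compound given iv at a constant volume of 1 mL/kg. ECG was recorded just before dosing and at 1, 5 and 15 min after. PQ, QRS and QT intervals and heart rate were read from the trace. Groups were compared by one-way ANOVA.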

Rattus norvegicus [3] = assay: Cardiotoxicity in Wistar rat assessed as QT interval at 10 mg/kg, iv after 15 mins by ECG analysis; assay type: toxicity, organism-based; parameters: dose 10 mg/kg, route intravenous; details: in vivo, 0.25 h; method in brief: as §1
Rattus norvegicus [4] = assay: Cardiotoxicity in Wistar rat assessed as QRS interval at 10 mg/kg, iv after 15 mins by ECG analysis; assay type: toxicity, organism-based; parameters: dose 10 mg/kg, route intravenous; details: in vivo, 0.25 h; method in brief: as §1
Rattus norvegicus [5] = assay: Cardiotoxicity in Wistar rat assessed as PQ interval at 10 mg/kg, iv after 15 mins by ECG analysis; assay type: toxicity, organism-based; parameters: dose 10 mg/kg, route intravenous; details: in vivo, 0.25 h; method in brief: as §1
Rattus norvegicus [6] = assay: Cardiotoxicity in Wistar rat assessed as hear beats per min at 10 mg/kg, iv after 10 mins by ECG analysis; assay type: toxicity, organism-based; parameters: dose 10 mg/kg, route intravenous; details: in vivo
Rattus norvegicus [7] = assay: Cardiotoxicity in Wistar rat assessed as QT interval at 10 mg/kg, iv after 10 mins by ECG analysis; assay type: toxicity, organism-based; parameters: dose 10 mg/kg, route intravenous; details: in vivo
Rattus norvegicus [8] = assay: Cardiotoxicity in Wistar rat assessed as QRS interval at 10 mg/kg, iv after 10 mins by ECG analysis; assay type: toxicity, organism-based; parameters: dose 10 mg/kg, route intravenous; details: in vivo
Rattus norvegicus [9] = assay: Cardiotoxicity in Wistar rat assessed as PQ interval at 10 mg/kg, iv after 10 mins by ECG analysis; assay type: toxicity, organism-based; parameters: dose 10 mg/kg, route intravenous; details: in vivo
Rattus norvegicus [10] = assay: Cardiotoxicity in Wistar rat assessed as hear beats per min at 10 mg/kg, iv after 5 mins by ECG analysis; assay type: toxicity, organism-based; parameters: dose 10 mg/kg, route intravenous; details: in vivo; method in brief: as §1
Rattus norvegicus [11] = assay: Cardiotoxicity in Wistar rat assessed as QT interval at 10 mg/kg, iv after 5 mins by ECG analysis; assay type: toxicity, organism-based; parameters: dose 10 mg/kg, route intravenous; details: in vivo; method in brief: as §1
Rattus norvegicus [12] = assay: Cardiotoxicity in Wistar rat assessed as QRS interval at 10 mg/kg, iv after 5 mins by ECG analysis; assay type: toxicity, organism-based; parameters: dose 10 mg/kg, route intravenous; details: in vivo; method in brief: as §1
Rattus norvegicus [13] = assay: Cardiotoxicity in Wistar rat assessed as PQ interval at 10 mg/kg, iv after 5 mins by ECG analysis; assay type: toxicity, organism-based; parameters: dose 10 mg/kg, route intravenous; details: in vivo; method in brief: as §1
[14] = target: T1, Adrenergic receptor alpha-1 (Rattus norvegicus, UniProt P15823+P23944+P43140); assay: Displacement of [3H]-prazosin from alpha1-adrenergic receptor in rat cerebral cortex by liquid scintillation counting; assay type: tissue-based
T1 sequence (P15823 whole entry): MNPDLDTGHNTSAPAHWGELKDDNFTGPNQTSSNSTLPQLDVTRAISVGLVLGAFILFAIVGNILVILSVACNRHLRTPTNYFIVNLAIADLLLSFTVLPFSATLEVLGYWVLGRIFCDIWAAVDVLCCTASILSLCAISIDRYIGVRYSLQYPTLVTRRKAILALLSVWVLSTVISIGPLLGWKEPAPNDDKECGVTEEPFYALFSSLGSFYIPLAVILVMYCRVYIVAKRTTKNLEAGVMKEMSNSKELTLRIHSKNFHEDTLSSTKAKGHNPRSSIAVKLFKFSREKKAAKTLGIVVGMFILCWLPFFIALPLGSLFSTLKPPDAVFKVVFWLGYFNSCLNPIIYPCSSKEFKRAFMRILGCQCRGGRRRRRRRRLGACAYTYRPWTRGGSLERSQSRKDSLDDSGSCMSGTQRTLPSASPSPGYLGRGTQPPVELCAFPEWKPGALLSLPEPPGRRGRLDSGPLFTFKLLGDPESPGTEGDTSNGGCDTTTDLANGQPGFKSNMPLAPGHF
T1 sequence (P23944 whole entry): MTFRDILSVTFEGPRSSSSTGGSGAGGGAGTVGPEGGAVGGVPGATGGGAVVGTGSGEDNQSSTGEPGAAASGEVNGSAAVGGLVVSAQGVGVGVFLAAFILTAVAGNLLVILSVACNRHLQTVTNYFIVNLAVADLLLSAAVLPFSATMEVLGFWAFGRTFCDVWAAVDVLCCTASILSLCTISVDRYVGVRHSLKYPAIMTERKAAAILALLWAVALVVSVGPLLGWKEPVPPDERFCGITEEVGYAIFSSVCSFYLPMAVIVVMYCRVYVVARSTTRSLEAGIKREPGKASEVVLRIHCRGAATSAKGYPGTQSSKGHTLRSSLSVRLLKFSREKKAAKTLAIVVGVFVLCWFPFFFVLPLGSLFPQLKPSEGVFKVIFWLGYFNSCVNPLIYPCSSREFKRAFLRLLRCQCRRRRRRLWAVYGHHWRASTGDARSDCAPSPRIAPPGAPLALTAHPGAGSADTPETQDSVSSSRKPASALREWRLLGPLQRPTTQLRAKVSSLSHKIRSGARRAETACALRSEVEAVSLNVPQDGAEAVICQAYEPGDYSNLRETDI
T1 sequence (P43140 whole entry): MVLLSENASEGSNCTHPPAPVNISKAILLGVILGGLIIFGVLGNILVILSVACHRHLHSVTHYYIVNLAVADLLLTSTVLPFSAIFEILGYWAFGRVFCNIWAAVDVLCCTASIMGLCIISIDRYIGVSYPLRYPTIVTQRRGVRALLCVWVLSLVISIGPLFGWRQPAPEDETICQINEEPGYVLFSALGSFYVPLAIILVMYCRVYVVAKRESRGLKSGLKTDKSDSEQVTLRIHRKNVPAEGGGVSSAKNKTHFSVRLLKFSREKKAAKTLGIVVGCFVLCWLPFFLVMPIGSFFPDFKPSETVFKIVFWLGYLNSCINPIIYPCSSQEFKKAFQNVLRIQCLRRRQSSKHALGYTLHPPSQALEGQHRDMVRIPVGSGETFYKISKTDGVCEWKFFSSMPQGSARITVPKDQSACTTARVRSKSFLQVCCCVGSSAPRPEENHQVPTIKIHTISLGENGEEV
Method in brief: (§2)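 Rat cerebral cortex was homogenised in ice-cold 50 mM Tris-HCl pH 7.6 and spun at 20,000 g for 20 min at 0–4 °C, then washed once. Radioligands: [3H]prazosin 0.2 nM for α1, [3H]clonidine 2 nM for α2, [3H]CGP-12177 0.2 nM for β1. Test compounds were run at 7–8 concentrations from 10^-11 to 10^-4 M. Nonspecific binding was defined with phentolamine (α1), clonidine (α2) or propranolol (β1). Counting was by liquid scintillation, in duplicate. Ki was derived by Cheng–Prusoff from 2–3 experiments.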

[15] = Displacement of [3H]CGP-12177 from beta1-adrenergic receptor in rat cerebral cortex by liquid scintillation counting; assay type: tissue-based; method in brief: as §2
[16] = target: T2, Adrenergic receptor alpha-2 (Rattus norvegicus, UniProt P22086+P19328+P22909); assay: Displacement of [3H]clonidine from alpha2-adrenergic receptor in rat cerebral cortex by liquid scintillation counting; assay type: tissue-based; method in brief: as §2
T2 sequence (P22086 whole entry): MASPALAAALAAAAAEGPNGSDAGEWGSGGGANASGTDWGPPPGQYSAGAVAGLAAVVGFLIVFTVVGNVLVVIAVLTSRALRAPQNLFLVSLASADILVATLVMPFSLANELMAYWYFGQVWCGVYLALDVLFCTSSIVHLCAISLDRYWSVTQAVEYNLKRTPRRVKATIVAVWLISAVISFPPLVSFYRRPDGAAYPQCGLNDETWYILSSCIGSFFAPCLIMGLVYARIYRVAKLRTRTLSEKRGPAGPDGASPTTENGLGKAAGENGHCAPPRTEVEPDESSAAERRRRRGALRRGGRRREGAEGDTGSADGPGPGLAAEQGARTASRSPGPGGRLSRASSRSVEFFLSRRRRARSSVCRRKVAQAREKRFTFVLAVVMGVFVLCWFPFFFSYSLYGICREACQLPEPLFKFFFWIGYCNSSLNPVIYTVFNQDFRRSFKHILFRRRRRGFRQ
T2 sequence (P19328 whole entry): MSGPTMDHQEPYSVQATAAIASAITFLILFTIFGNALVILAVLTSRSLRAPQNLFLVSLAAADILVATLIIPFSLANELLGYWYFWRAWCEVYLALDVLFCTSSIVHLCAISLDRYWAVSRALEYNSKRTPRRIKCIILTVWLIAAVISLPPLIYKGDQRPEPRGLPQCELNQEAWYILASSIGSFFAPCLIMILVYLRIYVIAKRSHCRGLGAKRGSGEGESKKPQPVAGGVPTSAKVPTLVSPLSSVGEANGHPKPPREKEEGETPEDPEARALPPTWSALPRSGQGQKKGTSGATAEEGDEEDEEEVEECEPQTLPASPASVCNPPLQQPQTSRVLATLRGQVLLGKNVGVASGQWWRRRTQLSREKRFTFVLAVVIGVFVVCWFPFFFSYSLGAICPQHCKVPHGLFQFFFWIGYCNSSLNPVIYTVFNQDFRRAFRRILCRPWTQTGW
T2 sequence (P22909 whole entry): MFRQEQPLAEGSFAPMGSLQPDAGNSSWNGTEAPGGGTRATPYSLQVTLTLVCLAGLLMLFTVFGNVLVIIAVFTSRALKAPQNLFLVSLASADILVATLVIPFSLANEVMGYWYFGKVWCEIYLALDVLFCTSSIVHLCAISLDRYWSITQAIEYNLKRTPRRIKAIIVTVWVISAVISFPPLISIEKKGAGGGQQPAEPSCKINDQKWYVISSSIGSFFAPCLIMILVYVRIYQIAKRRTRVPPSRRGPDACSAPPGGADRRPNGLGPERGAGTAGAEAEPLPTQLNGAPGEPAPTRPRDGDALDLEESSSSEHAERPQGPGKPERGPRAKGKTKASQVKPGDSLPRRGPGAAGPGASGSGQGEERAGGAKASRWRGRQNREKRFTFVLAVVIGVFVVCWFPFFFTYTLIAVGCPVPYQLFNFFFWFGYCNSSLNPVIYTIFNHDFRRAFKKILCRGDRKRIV

Rattus norvegicus [17] = assay: Antiarrhythmic activity in iv dosed Wistar rat adrenaline-induced arrhythmia model assessed as reduction of heart-rhythm disturbance administered 15 mins adrenaline-challenge; assay type: functional; details: 0.25 h
Method in brief: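 Anaesthetised male Wistar rats (thiopental 75 mg/kg ip). Test compound iv at 1 mL/kg, given 15 min before adrenaline 20 µg/kg iv. Activity means no premature beats and inhibition of arrhythmia, judged against a control group. There were three dose groups of six rats. ED50 with confidence limits was calculated by the Litchfield–Wilcoxon method.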

CC(C)NCC(O)COc1ccc2c(=O)c3ccccc3oc2c1 (centres undefined)
Activity (Rattus norvegicus [1]): 7%

COc1ccc(N2CCN(CCCOc3cccc4c(=O)c5ccccc5oc34)CC2)cc1.Cl
Activity (Rattus norvegicus [2]): 311.4 bpm
Activity (Rattus norvegicus [3]): 82.4 ms
Activity (Rattus norvegicus [4]): 24.2 ms
Activity (Rattus norvegicus [5]): 43.7 ms
Activity (Rattus norvegicus [6]): 317.4 bpm
Activity (Rattus norvegicus [7]): 80.2 ms
Activity (Rattus norvegicus [8]): 23.6 ms
Activity (Rattus norvegicus [9]): 43.7 ms
Activity (Rattus norvegicus [10]): 323 bpm
Activity (Rattus norvegicus [11]): 79.4 ms
Activity (Rattus norvegicus [12]): 22.8 ms
Activity (Rattus norvegicus [13]): 43.5 ms
Ki [14]: 1.1 µM
Ki [15]: 31.6 µM

COc1ccccc1N1CCN(CCCOc2cccc3c(=O)c4ccc(Cl)cc4oc23)CC1.Cl
Ki [16]: 5.5 µM
Ki [14]: 0.082 µM
Ki [15]: 4.5 µM

COc1ccccc1OCCNCC(O)COc1cccc2[nH]c3ccccc3c12 (centres undefined) [CARVEDILOL]
ED50 (Rattus norvegicus [17]): 0.25 mg/kg
